Test results from PubChem BioAssay AID504535 (Broad Institute, 2011).
Values joined by “and” are separate entries in the source; they are usually repeats but may differ in a detail not shown here. Equal values may be shown once. Records with an inconclusive call do not appear. Active and inactive are the calls of the source.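 How the source made its calls: active means luminescence drop with fitted half-effect dose at most ten times the top tested dose, in every repeat; inconclusive means repeats disagree, flat moderate inhibition, or unreliable curve fit; inactive means every repeat flat, too weak, or signal rising.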

tested on: HMLE_shECad viability, CellTiter-Glo luminescence, 72 h; assay: killing of E-cadherin-knockdown HMLE cells – cell-based, CellTiter-Glo luminescence, primary HTS retest, dry powder, set 5, dose response (AID 504535); conditions: not given
In short: (§1)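 Assay system: HMLE_shECad cells, E-cadherin-knockdown EMT-induced breast cancer stem cell model. Amount: 2000 cells/well. Medium: serum-free CSC medium. Compound: 100 nL pinned compound. Times: about 72 h compound exposure at 37 °C, 5% CO2. Signal: CellTiter-Glo ATP luminescence, reagent diluted 1:3 in PBS.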

| Compound | AC50 |
| --- | --- |
| Cc1csc(NC(=O)c2ccc(COCc3ccccc3)o2)n1 | 6.04 µM |
| Cc1cc(C)c(OCC(=O)N/N=C/c2ccc[nH]2)c(C)c1 | 9.43 µM |
| Cc1cc(Br)ccc1OCC(=O)N/N=C/c1ccc[nH]1 | 3.76 µM |
| O=C(COc1c(Cl)cc(Cl)cc1Cl)N/N=C/c1ccc[nH]1 | 1.44 µM |
| COc1cccc(OCc2ccc(C(=O)Nc3nc(C)cs3)o2)c1 | 0.348 µM |
| CCc1ccc(/C=C/C(=O)NC2=NCCS2)cc1 | 1.67 µM |
| Cc1csc(NC(=O)c2ccc(COC3CCCCC3)o2)n1 | 17 µM |
| O=C(Nc1nc(C(F)(F)F)cs1)c1ccc(COc2ccccc2)o1 | 13.2 µM |
| Cc1csc(NC(=O)c2ccc(CCc3ccccc3)o2)n1 | 0.895 µM |
| Cc1cccc(OCc2ccc(C(=O)Nc3nc(C)cs3)o2)c1 | 0.259 µM and 0.332 µM |
| Cc1ccc(OCc2ccc(C(=O)Nc3nc(C)cs3)o2)cc1 | 2.51 µM |
| Cc1csc(NC(=O)c2ccc(COc3ccccn3)o2)n1 | 17.8 µM |
| CC(C)c1ccc(/C=C/C(=O)N(C)C2=NCCS2)cc1 | 21.2 µM |
| CC(C)c1ccc(/C=C/C(=O)NC2=NCCS2)cc1 | 2.97 µM |
| CC(C)c1ccc(/C=C/C(=O)Nc2cncs2)cc1 | 11.4 µM |
| N#Cc1csc(NC(=O)c2ccc(COc3ccccc3)o2)n1 | 18.1 µM |
| CC(C)Cc1ccc(/C=C/C(=O)NC2=NCCS2)cc1 | 0.57 µM |
| Cc1csc(NC(=O)c2ccc(CNc3ccccc3)o2)n1 | 0.676 µM |
| N#Cc1ccc(/C=C/C(=O)NC2=NCCS2)cc1 | 29.2 µM |

tested on: not listed separately; assay: as above; conditions: HMLE_shECad viability, CellTiter-Glo luminescence, 72 h; at 19.5 µM (top of the series)
In short: as §1

| Compound | activity change, negative = inhibition |
| --- | --- |
| CNC(=O)c1csc(NC(=O)c2ccc(COc3ccccc3)o2)n1 | -8.68% (inactive) |
| Cn1c(C(=O)NC2=NCCS2)cc2ccccc21 | -9.82% (inactive) |
| COCc1ccc(C(=O)Nc2nc(C)cs2)o1 | 1.05% (inactive) |
| Cc1csc(NCc2ccc(COc3ccccc3)o2)n1 | -11.4% (inactive) |
| C/C(=C\C(=O)NC1=NCCS1)c1ccc(C)cc1 | -1.94% (inactive) |
| CC(C)NC(=O)c1ccc(COc2ccccc2)o1 | -14.2% (inactive) |
| C/C(=C\C(=O)NC1=NCCS1)c1ccc(CC(C)C)cc1 | 3.46% (inactive) |
| O=C(Nc1nncs1)c1ccc(COc2ccccc2)o1 | -7.89% (inactive) |
| CCN(CC)C(=O)c1ccc(COc2ccccc2)o1 | 8.61% (inactive) |
| Cc1csc(NC(=O)c2ccc(COc3cccc(S(C)(=O)=O)c3)o2)n1 | -13.6% (inactive) |

same assay, conditions: HMLE_shECad viability, CellTiter-Glo luminescence, 72 h; at 30 µM (top of the series)

| Compound | activity change, negative = inhibition |
| --- | --- |
| Cc1ccc2cc(C(=O)NC3=NCCS3)n(C)c2c1 | -12.6% (inactive) |
